# Screening results as filed in PubChem BioAssay.
# PGC1a acetyl up = raises PGC1a acetylation signal in U2OS cells. U2OS PGC1a acetylation AlphaScreen, overnight. activation, % at 15.6 µM. 350,000 tested, 0.21% active. AID 651723;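 active = every replicate reaching activation of at least 50%, whatever the mean replicate activation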;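 note: hits raise the AlphaScreen acetylation signal above neutral controls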
#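 System: flag-PGC1a/GCN5 U2OS cells / Input: 7000 cells/well / Compound: single test concentration per compound / Incubation: overnight compound treatment, 37 °C / Technique: AlphaScreen on lysates with anti-acetyl-lysine antibody, acceptor and donor beads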
# The depositor's hits bear a star. The sample as a whole holds a higher share of hits than the screen did.
SMILES,PGC1a acetyl up
CCCCn1c(=O)[nH]c(=O)c2c1nc(-c1ccc(OCCC)c(OCC)c1)n2C,-52.5
Cc1nc(C(C)N(C)Cc2nc(-c3ccc4c(c3)OCO4)no2)c(C)s1 (stereo unspecified),-97.1
CCCNC(=O)c1nnsc1S(=O)c1ccc(Cl)cc1 (stereo unspecified),147.5*
O=[N+]([O-])c1ccccc1-c1ccc(C(=S)N2CCN(c3ccccc3)CC2)o1,-40.7
Clc1ccccc1CN(Cc1ccco1)Cc1nnnn1C1CCCC1,132.4*
C[C@@H]1CN([C@@H](C)CO)C(=O)c2cc(NC(=O)CCCN(C)C)ccc2O[C@@H](C)CCCCO[C@@H]1CN(C)Cc1ccc(C(F)(F)F)cc1,-110.0
O=C(Nc1c(Cl)ccc2nsnc12)c1ccc([N+](=O)[O-])o1,73.7*
CCOC(=O)C1=C(C)N=c2s/c(=C\c3cccc(OCC(=O)O)c3)c(=O)n2C1c1ccccc1OC (stereo unspecified),-54.9
CCN(CC)CCNC(=O)c1ccc2c(c1NCCO)C(=O)c1ccccc1C2=O,-91.6
O=C(NCc1cccnc1)c1ccc(NC(=O)c2cccc([N+](=O)[O-])c2)cc1,170.7*
CC[C@H](C)[C@H](NC(=O)c1ccc(Cl)cc1)C(=O)OCC(=O)c1ccc2c(c1)NC(=O)CO2,-40.0
Cc1occc1C(=O)N/N=C/C(Br)=C/c1ccccc1,163.7*
O=C(C[C@@H]1C=C[C@@H](NC(=O)CN2CCOCC2)[C@H](CO)O1)NC1CCCCC1,-51.4
NC(=O)c1oc2ccccc2c1NC(=O)C1CC(=O)N(c2ccccc2)C1 (stereo unspecified),-42.1
O=C(O)Cn1cc(C(=O)C(F)(F)F)c2ccccc21,-45.2
C=CCn1c(C)cc(C(=O)Cn2ncc(Cl)c(Cl)c2=O)c1C,-41.1
O=C(COC(=O)c1ccc([N+](=O)[O-])s1)Nc1ccc(F)cc1,106.3*
O=[N+]([O-])c1cc(F)c2cccnc2c1O,-42.5
CCOC(=O)C1=C(NC(=O)c2ccc(Br)o2)Nc2ccccc2N=C1,-42.1
Cc1nn(CCCC(=O)O)c(C)c1[N+](=O)[O-],-42.5
CCN(CC)c1ccc(NC(=O)c2ccc(NC(=O)C3CCCO3)cc2)c(C)c1 (stereo unspecified),53.5*
CC(C)(C)OC(=O)N1CCCC(C(=O)Nc2cccc(C(=O)NCc3ccccc3)c2)C1 (stereo unspecified),64.4*
O=P(COCCOCCOCCOCP(=O)(c1ccccc1)c1ccccc1)(c1ccccc1)c1ccccc1,-44.3
CC(C)(C)S(=O)N1Cc2cc(C(=O)NCc3ccc(Oc4ccccc4)cc3)nc(-c3cccc(-c4cc5ccccc5o4)c3)c2[C@H]1CCO (stereo partly specified),61.8*
COc1cccc(/C=N/NC(=O)c2ccc(-n3cnnn3)cc2)c1,83.5*
SMILES,PGC1a acetyl up
C[C@@H]1CN([C@@H](C)CO)C(=O)CCCn2cc(nn2)CO[C@H]1CN(C)Cc1ccncc1,-51.2
CC(C)c1ccc(/C=C2\CC/C(=C\C=N\N(C)C)C2=O)cc1,57.1*
C[C@@H]1CN([C@@H](C)CO)C(=O)c2cc(C3=CCCC3)cnc2O[C@@H]1CN(C)C(=O)Nc1cccc(F)c1,131.2*
CC(=O)Nc1ccc(NC(=O)CN(c2cccc([N+](=O)[O-])c2)S(C)(=O)=O)cc1,455.0*
COCCCNC1CS(=O)(=O)CC1O (stereo unspecified),-45.4
C[C@H]1CN([C@@H](C)CO)C(=O)c2cc(C3=CCCC3)cnc2O[C@@H]1CN(C)C(=O)c1cccnc1,-53.2
CC1CCCN(Cc2c(O)ccc3c4c(c(=O)oc23)CCCC4)C1 (stereo unspecified),-49.4
CCOC(=O)/C(=C\c1cccnc1)C(=O)c1cc(C(C)=O)c(Nc2ccccc2)s1,-83.8
O=C(C1CCCO1)N1CCN(Cc2c(O)ccc3ccccc23)CC1 (stereo unspecified),190.7*
C[n+]1c2n(c3ccccc31)N=C(c1cc(C(C)(C)C)c(O)c(C(C)(C)C)c1)CS2,88.4*
CCn1c(CSc2nnc3ccccn23)nc2cc(C(=O)O)ccc21,-47.5
Nc1cc(N)nc(SCC(=O)Nc2ccccc2N2CCOCC2)n1,-41.4
C/C(=N\NC(=O)CN1CCCCC1)c1ccccc1O,-43.8
C[C@H](CO)N1C[C@H](C)[C@@H](CN(C)C(=O)CCN2CCCCC2)Oc2ncc(C#Cc3ccccn3)cc2C1=O,-47.6
O=C(NC1CCCC1)C(c1ccncc1)N(Cc1ccccc1F)C(=O)c1csnn1 (stereo unspecified),-46.6
CC(=O)N(c1ccccc1)c1nnc(-c2cnc(C)cn2)s1,-58.0
Cc1ccc(/C(N)=N/OC(=O)c2ccco2)cc1,62.0*
O=C(NC(=S)Nc1ccccc1N1CCCC1)c1cccs1,-50.8
Cc1cc(C)nc(NC(=O)NS(=O)(=O)Nc2ccc(Br)cn2)n1,-43.9
C#CC(CC)(CC)NC(=O)c1ccc(Br)s1,-45.6
O=C(Nc1cc(C(F)(F)F)ccc1N1CCOCC1)c1ccccc1,63.2*
COc1c(O)cc(O)c2c(=O)cc(-c3ccccc3)oc12,63.6*
O=C(C[C@H]1CC[C@H](NC(=O)NC2CCCCC2)[C@H](CO)O1)NCc1ccc(Cl)cc1,-53.6
CC(=O)N(C)C[C@H]1Oc2ncc(C#CCc3ccccc3)cc2C(=O)N([C@@H](C)CO)C[C@H]1C,-52.0
COc1ccc(C(=O)Nc2cc(Cl)ccc2-n2cncn2)c(OC)c1OC,-47.2
SMILES,PGC1a acetyl up
CN1CCN(C(=O)c2sc(=S)n(-c3ccccc3)c2N)CC1,-63.2
CCOC(=O)N1CCN(C(=O)c2cc(Cl)c(Cl)cc2C(=O)O)CC1,-84.4
C[C@@H]1CN([C@H](C)CO)C(=O)c2cc(NC(=O)CCCCCC(=O)Nc3ccccc3N)ccc2O[C@H]1CN(C)S(=O)(=O)c1ccc(Cl)cc1,-59.6
COc1ccc(/C=C/c2cc(-c3ccc(C)cc3)o[n+]2C)cc1,120.8*
CN(C)C(=O)C[C@@H]1CC[C@@H]2[C@H](COC[C@@H](O)CN2C(=O)C2CCOCC2)O1,-55.5
Cc1cc(C)nc(NS(=O)(=O)c2ccc(NC(=O)Nc3ccccc3)cc2)n1,-96.8
CC(=O)N1CCN(C(C)=O)C1c1ccccc1,-46.7
COc1ccc(S(=O)(=O)N(Cc2cc3ccc(OC)cc3[nH]c2=O)CC2COCCO2)cc1 (stereo unspecified),-44.5
COc1ccc(N(C)S(=O)(=O)c2cccc(C(=O)Nc3ccc(-n4cnnn4)cc3)c2)cc1,67.0*
Cc1cc(C)cc(OC(=O)CS(=O)c2ccc(C(F)(F)F)cc2[N+](=O)[O-])c1 (stereo unspecified),63.9*
Cn1nc(C(C)(C)C)cc1NC(=O)C1(C)CCN1C(=O)C1(c2ccccc2)CCCC1 (stereo unspecified),-55.2
C(=N\Nc1nc2ccccc2[nH]1)/c1ccc2ncccc2c1,-48.9
O=C(Nc1ccc(F)cc1F)N1CCCN(c2ccc([N+](=O)[O-])cn2)CC1,94.1*
COc1ccccc1C(=O)Oc1cc(N)n(S(=O)(=O)c2ccc(C)cc2)n1,-42.5
O=C(NC1CCCN(Cc2ccc(Cl)cc2)C1)c1ccccc1C(F)(F)F (stereo unspecified),-47.2
O=C(Oc1ccc[nH]c1=O)c1cc([N+](=O)[O-])cc([N+](=O)[O-])c1,-53.2
CS(=O)(=O)N(CC(=O)N1CCN(c2ccccc2)CC1)c1cccc(Br)c1,-43.4
O=C(Nc1ccc(F)cc1)c1ccccc1,-52.1
Cc1ccc(CNC(=O)C2CC(c3ccc([N+](=O)[O-])cc3)=NO2)cc1 (stereo unspecified),78.5*
